Bioassay records: PubChem BioAssay, The Scripps Research Institute Molecular Screening Center
HTR1E agonist – agonists of human 5-HT1E serotonin receptor; activation, % at 6 µM; AID 574; CHO 5-HT1E Ga15 NFAT-bla reporter, FRET; 0% DMSO wells, 100% control agonist wells; 65,000 compounds, 0.69% hits; P28566;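 active = activation above a set limit, the screen-wide mean activation plus 3 SD, cut at about 8.5% in these data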
S1P1 ag-PAM – agonists and agonism potentiators of human S1P1 receptor. P21453. S1P1 CRE-bla cells, forskolin, beta-lactamase FRET, potentiator mode; S1P1 agonist co-added at EC20, 2 nM; 100% = saturating reference agonist, 0% = basal. activation, % at 9.5 µM. 56,000 compounds, 0.57% hits. AID 449;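 active = activation above a cutoff set at the mean activation of all tested compounds plus 3 SD, cut at about 54% in these data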;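 also: forskolin at 4 µM as EC80 and the EC20 agonist is SEW2871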
5HT1a antag – blocks the human serotonin 5-HT1a receptor; P08908; CHO 5-HT1a Ga15 NFAT-bla reporter, antagonist mode; inhibition, % at 10 µM; 62,000 compounds, 0.68% hits;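 active = inhibition above the mean of all tested compounds plus 3 SD, cut at about 43% in these data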;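 also: receptor stimulated by 5-CT agonist at 100 nM near EC80; beta-lactamase reporter measured by ratiometric fluorescence of a cleavable substrate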
5HT1E antag – 5-HT1E (human) receptor antagonism; CHO 5-HT1E Ga15 NFAT-bla reporter, FRET, antagonist; P28566; 65,000 compounds, 0.99% hits; inhibition, % at 6 µM;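 active = inhibition above a set limit, the mean inhibition across every tested compound plus 3 SD, cut at about 29% in these data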;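 also: signal is the 460 over 535 nm emission ratio of beta-lactamase substrate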
S1P3 agonist – activates the human S1P3 receptor | Q99500 | S1P3 NFAT-BLA reporter cells, agonism, FRET ratio; relative to 1 µM S1P, basal subtracted | activation, % at 4.5 µM | 60,000 compounds, 0.1% hits;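 active = activation above the screen-wide mean plus 3 SD, cut at about 4.5% in these data, passing the limit was not always enough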
Target sequence (Q99500 whole entry, looked up): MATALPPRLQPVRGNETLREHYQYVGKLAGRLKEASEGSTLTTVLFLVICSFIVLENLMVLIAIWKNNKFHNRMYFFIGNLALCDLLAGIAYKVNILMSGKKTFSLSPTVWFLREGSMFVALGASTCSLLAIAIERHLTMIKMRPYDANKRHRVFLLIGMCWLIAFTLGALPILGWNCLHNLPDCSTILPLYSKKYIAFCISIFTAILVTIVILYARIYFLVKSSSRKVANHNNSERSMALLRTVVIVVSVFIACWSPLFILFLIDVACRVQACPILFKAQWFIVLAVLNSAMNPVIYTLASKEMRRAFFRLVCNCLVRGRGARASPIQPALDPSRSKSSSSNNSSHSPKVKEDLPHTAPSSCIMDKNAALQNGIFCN
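Benchmarks: high control 1 µM S1P / System: stable CHO line with human S1P3, Gα16, NFAT-BLA reporter / Dosing: single compound concentration, 4.5 µM final / Timing: 4 h compound at 37 °C, 2 h substrate at RT / Measured by: FRET β-lactamase substrate fluorescence, excitation 405 nm, 460/535 nm emission ratio, background-subtracted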
HTR1A agonist – 5-HT1a (human) receptor agonism; P08908; CHO 5-HT1a Ga15 NFAT-bla reporter, FRET ratio; 0% basal, 100% maximal reference agonist; activation, % at 10 µM; 65,000 compounds, 0.56% hits;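 active = activation above the screen-wide mean activation plus 3 SD, cut at about 19% in these data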
Each line names hits and unclear results; the compound was inactive in the other large screens. Compounds with a hit are over-represented: about 2.9% of the library has one in this group of screens.

Cc1ccc(-c2cc(-c3ccc(Cl)cc3)c(C#N)c(N)n2)o1	S1P3 agonist 5.9
CN(C)CCOC(=O)CCc1ccccc1	none
CCOc1ccc(N(CC(=O)O)S(=O)(=O)c2ccc(F)cc2)cc1	HTR1A agonist 74
CN1CCN(S(=O)(=O)c2ccc(NC(=O)c3csc4ccccc34)cc2)CC1	5HT1E antag 35
CCOC(=O)C1CCN(C(=O)Cn2cc(C(=O)C3CC3)c3ccccc32)CC1	none
CCOc1cc(S(=O)(=O)N2CCOCC2)ccc1F	none
COc1ccc(-c2coc3cc(O)cc(O)c3c2=O)cc1	none (no result: 5HT1a antag)
O=C1C=C(N2CCN(C3=CC(=O)CCC3)CC2)CCC1	none (no result: 5HT1a antag)
O=C1C2C3CCCC3=C3CCCC3C2C(=O)N1c1ccccc1 (stereo unspecified)	none
Cc1cc(C)nc(Nc2nc(=O)c3ccccc3s2)n1	5HT1a antag 62
COC(=O)c1ccc(NC(=O)C2CCCN2S(=O)(=O)c2ccc(F)cc2)cc1 (stereo unspecified)	none
CCNc1nc(SCc2ccccc2)nc(N2CCOCC2)n1	5HT1E antag 36
CCCOC(=O)c1ccc(OCC(O)CN2CCN(C(=O)c3ccccc3)CC2)cc1 (stereo unspecified)	HTR1E agonist 48
CC(C)c1cc(=O)oc2c3c4c(cc12)CCCN4CCC3	none
Cc1ccc(C(=O)OCc2nnc(-c3ccccc3)o2)o1	none
O=C(c1cccs1)N1CCN(C/C=C/c2ccccc2)CC1	none
COc1cccc(N2CCN(Cc3coc4c(Cl)cc(Cl)cc4c3=O)CC2)c1	HTR1E agonist 32
N=c1c2c(-c3ccccc3)c(-c3ccccc3)n(Cc3ccccc3)c2ncn1CCCn1ccnc1	none (no result: 5HT1a antag)
COc1ccc(C(=O)c2no[n+]([O-])c2C(=O)c2ccc(OC)cc2)cc1	none
c1ccc(CN2CCN(c3ncccn3)CC2)nc1	none
COC(=O)c1nnn(-c2nonc2N)c1CSc1ccc(Cl)cc1	5HT1E antag 30
COc1ccccc1N1CCN(C2=CC(=O)CCC2)CC1	HTR1E agonist 32 (no result: S1P1 ag-PAM, S1P3 agonist)
COc1ccc(S(=O)(=O)N(C)CC(=O)NCc2cccnc2)cc1	none (no result: S1P1 ag-PAM, S1P3 agonist)
CCSc1cnc(-c2ccccc2)n1CC	none (no result: S1P1 ag-PAM, S1P3 agonist)
CCOc1ccc(OCC)c(NC(=O)CN2CCN(c3cccc(C)c3C)CC2)c1	HTR1E agonist 28 (no result: S1P1 ag-PAM, S1P3 agonist)
O=c1cc(CSc2nnc(COc3ccccc3Cl)o2)nc2sccn12	none
COc1ccc(OC)c(NC(=O)CSc2nc(C)cs2)c1	none
O=C(CCn1c(=O)sc2ccccc21)NCc1cccs1	HTR1A agonist 74 (no result: S1P1 ag-PAM, S1P3 agonist)
Nc1ccc(CN2CCN(c3ccc4ccccc4n3)CC2)cc1	HTR1E agonist 14
CCOc1ccc2cc(S(=O)(=O)N3CCOCC3)ccc2c1	HTR1E agonist 8.7 (no result: S1P1 ag-PAM)
CC(C)Oc1cc(O)c2c(=O)c(-c3ccc(O)cc3)coc2c1	S1P1 ag-PAM 107
COc1ccc(N2CCN(C(c3cccc(OC)c3OC)c3nnnn3C3CCCC3)CC2)cc1 (stereo unspecified)	5HT1a antag 44
O=c1cc(CN2CCN(C/C=C/c3ccccc3)CC2)c2cc(O)ccc2o1	5HT1a antag 44
Cc1ccc(C(=O)Nc2nc(COc3ccccc3)cs2)s1	S1P1 ag-PAM 98
CC(C)OCCCNc1ncnc2c1[nH]c1ccccc12	none
CSc1ncccc1C(=O)OCC(=O)NC1CCS(=O)(=O)C1 (stereo unspecified)	HTR1A agonist 21
COC(=O)c1sc2nc(N3CCCCC3)c3c(c2c1N)CC(C)(C)N(C)C3	none (no result: 5HT1a antag)
COc1ccccc1N1CCN(c2ccc(-c3ccccc3)nn2)CC1	5HT1E antag 51 (no result: S1P1 ag-PAM, S1P3 agonist)
COc1ccccc1C(=O)N(Cc1nc(-c2ccc(Cl)cc2)no1)C(C)C	none
CC1(C)CC(=O)C(C=NCCN2CCN(C(=O)C34CC5CC(CC(C5)C3)C4)CC2)=C(O)C1	none (no result: 5HT1a antag)
OC(c1cccc(OCc2ccccc2)c1)c1nnc(-c2ccccc2)o1 (stereo unspecified)	S1P1 ag-PAM 111
CC(C)Nc1nc(C#N)nc(NC(C)C)n1	5HT1E antag 31
CCOCCCNS(=O)(=O)c1ccc(NC(=O)c2ccccc2)cc1	none
COc1cc(CSc2nnnn2-c2ccc(C)cc2)cc(OC)c1OC	S1P1 ag-PAM 102
